Reference: ChEMBL document CHEMBL4732237, “Discovery of 4-alkoxy-2-aryl-6,7-dimethoxyquinolines as a new class of topoisomerase I inhibitors endowed with potent in vitro anticancer activity” (2021)

The compounds below were run on MDA-MB-231 (assay: Growth inhibition of human MDA-MB-231 cells at 10 uM incubated for 48 hrs by sulforhodamine B assay relative to control). Conditions: read-out: GI.
Type: functional
How it was run: (§1)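 NCI-60 single-dose screen. Cells were grown in RPMI 1640 with 5% FBS and 2 mM L-glutamine and plated 24 h before drug addition. Compound was added at one concentration in DMSO-derived medium and incubated for 48 h at 37 °C in 5% CO2. Read-out was SRB protein stain at 515 nm. Result is percent growth versus the no-drug control and the time-zero cell count; values below 0 indicate lethality.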

| Structure (SMILES) | inhibition of growth at 10 µM |
| --- | --- |
| COc1cc2nc(-c3ccc(Cl)cc3)cc(OCCN3CCCC3)c2cc1OC | 3% |
| COc1cc2nc(-c3ccsc3)cc(OCCCN3CCC(O)CC3)c2cc1OC | 32% |
| COc1cc2nc(-c3ccco3)cc(OCCCN3CCC(O)CC3)c2cc1OC | 46% |
| COc1cc2nc(-c3ccc(C(F)(F)F)cc3)cc(OCCN3CCC(O)CC3)c2cc1OC | 13% |
| COc1cc2nc(-c3ccc(Cl)cc3)cc(OCCN3CCOCC3)c2cc1OC | 3% |

What follows are compounds tested on MCF7 (assay: Growth inhibition of human MCF7 cells at 10 uM incubated for 48 hrs by sulforhodamine B assay relative to control). Conditions: read-out: GI.
Type: functional
How it was run: as §1

| Structure (SMILES) | inhibition of growth at 10 µM |
| --- | --- |
| COc1cc2nc(-c3ccc(Cl)cc3)cc(OCCN3CCCC3)c2cc1OC | 3% |
| COc1cc2nc(-c3ccsc3)cc(OCCCN3CCC(O)CC3)c2cc1OC | 32% |
| COc1cc2nc(-c3ccco3)cc(OCCCN3CCC(O)CC3)c2cc1OC | 46% |
| COc1cc2nc(-c3ccc(C(F)(F)F)cc3)cc(OCCN3CCC(O)CC3)c2cc1OC | 13% |
| COc1cc2nc(-c3ccc(Cl)cc3)cc(OCCN3CCOCC3)c2cc1OC | 3% |

The compounds below were run on RXF 393 (assay: Growth inhibition of human RXF 393 cells at 10 uM incubated for 48 hrs by sulforhodamine B assay relative to control). Conditions: read-out: GI.
Type: functional
How it was run: (§2)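 NCI one-dose screen. Cells grown in RPMI 1640 with 5% FBS and 2 mM L-glutamine, plated and incubated 24 h at 37 °C, 5% CO2. DMSO-dissolved drug added, then 48 h further incubation. Adherent cells fixed with cold TCA, suspension cells fixed after settling. Stained with 0.4% SRB, absorbance read at 515 nm. Reported as percent growth relative to no-drug control and time-zero cell number.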

| Structure (SMILES) | inhibition of growth at 10 µM |
| --- | --- |
| COc1cc2nc(-c3ccc(Cl)cc3)cc(OCCN3CCCC3)c2cc1OC | 3% |
| COc1cc2nc(-c3ccsc3)cc(OCCCN3CCC(O)CC3)c2cc1OC | 32% |
| COc1cc2nc(-c3ccco3)cc(OCCCN3CCC(O)CC3)c2cc1OC | 46% |
| COc1cc2nc(-c3ccc(C(F)(F)F)cc3)cc(OCCN3CCC(O)CC3)c2cc1OC | 13% |
| COc1cc2nc(-c3ccc(Cl)cc3)cc(OCCN3CCOCC3)c2cc1OC | 3% |

The compounds below were run on NCI-H226 (assay: Growth inhibition of human NCI-H226 cells at 10 uM incubated for 48 hrs by sulforhodamine B assay relative to control). Conditions: read-out: GI.
Type: functional
How it was run: as §2

| Structure (SMILES) | inhibition of growth at 10 µM |
| --- | --- |
| COc1cc2nc(-c3ccc(Cl)cc3)cc(OCCN3CCCC3)c2cc1OC | 3% |
| COc1cc2nc(-c3ccsc3)cc(OCCCN3CCC(O)CC3)c2cc1OC | 32% |
| COc1cc2nc(-c3ccco3)cc(OCCCN3CCC(O)CC3)c2cc1OC | 46% |
| COc1cc2nc(-c3ccc(C(F)(F)F)cc3)cc(OCCN3CCC(O)CC3)c2cc1OC | 13% |
| COc1cc2nc(-c3ccc(Cl)cc3)cc(OCCN3CCOCC3)c2cc1OC | 3% |

The compounds below were run on U-251 (assay: Growth inhibition of human U-251 cells at 10 uM incubated for 48 hrs by sulforhodamine B assay relative to control). Conditions: read-out: GI.
Type: functional
How it was run: (§3)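 NCI one-dose screen across a 59-line panel. Cells were grown in RPMI 1640 with 5% FBS and 2 mM L-glutamine, plated and pre-incubated 24 h, then exposed to drug for 48 h at 37 °C, 5% CO2. Adherent cells were fixed with cold TCA (10% final), stained with 0.4% SRB in 1% acetic acid and read at 515 nm. Result is percent growth relative to no-drug control and time-zero cell count.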

| Structure (SMILES) | inhibition of growth at 10 µM |
| --- | --- |
| COc1cc2nc(-c3ccc(Cl)cc3)cc(OCCN3CCCC3)c2cc1OC | 3% |
| COc1cc2nc(-c3ccsc3)cc(OCCCN3CCC(O)CC3)c2cc1OC | 32% |
| COc1cc2nc(-c3ccco3)cc(OCCCN3CCC(O)CC3)c2cc1OC | 46% |
| COc1cc2nc(-c3ccc(C(F)(F)F)cc3)cc(OCCN3CCC(O)CC3)c2cc1OC | 13% |
| COc1cc2nc(-c3ccc(Cl)cc3)cc(OCCN3CCOCC3)c2cc1OC | 3% |

What follows are compounds tested on M14 (assay: Growth inhibition of human M14 cells at 10 uM incubated for 48 hrs by sulforhodamine B assay relative to control). Conditions: read-out: GI.
Type: functional
How it was run: as §1

| Structure (SMILES) | inhibition of growth at 10 µM |
| --- | --- |
| COc1cc2nc(-c3ccc(Cl)cc3)cc(OCCN3CCCC3)c2cc1OC | 3% |
| COc1cc2nc(-c3ccsc3)cc(OCCCN3CCC(O)CC3)c2cc1OC | 32% |
| COc1cc2nc(-c3ccco3)cc(OCCCN3CCC(O)CC3)c2cc1OC | 46% |
| COc1cc2nc(-c3ccc(C(F)(F)F)cc3)cc(OCCN3CCC(O)CC3)c2cc1OC | 13% |
| COc1cc2nc(-c3ccc(Cl)cc3)cc(OCCN3CCOCC3)c2cc1OC | 3% |

What follows are compounds tested on SK-OV-3 (assay: Growth inhibition of human SK-OV-3 cells at 10 uM incubated for 48 hrs by sulforhodamine B assay relative to control). Conditions: read-out: GI.
Type: functional
How it was run: as §2

| Structure (SMILES) | inhibition of growth at 10 µM |
| --- | --- |
| COc1cc2nc(-c3ccc(Cl)cc3)cc(OCCN3CCCC3)c2cc1OC | 3% |
| COc1cc2nc(-c3ccsc3)cc(OCCCN3CCC(O)CC3)c2cc1OC | 32% |
| COc1cc2nc(-c3ccco3)cc(OCCCN3CCC(O)CC3)c2cc1OC | 46% |
| COc1cc2nc(-c3ccc(C(F)(F)F)cc3)cc(OCCN3CCC(O)CC3)c2cc1OC | 13% |
| COc1cc2nc(-c3ccc(Cl)cc3)cc(OCCN3CCOCC3)c2cc1OC | 3% |

What follows are compounds tested on COLO 205 (assay: Growth inhibition of human COLO 205 cells at 10 uM incubated for 48 hrs by sulforhodamine B assay relative to control). Conditions: read-out: GI.
Type: functional
How it was run: as §1

| Structure (SMILES) | inhibition of growth at 10 µM |
| --- | --- |
| COc1cc2nc(-c3ccc(Cl)cc3)cc(OCCN3CCCC3)c2cc1OC | 3% |
| COc1cc2nc(-c3ccsc3)cc(OCCCN3CCC(O)CC3)c2cc1OC | 32% |
| COc1cc2nc(-c3ccco3)cc(OCCCN3CCC(O)CC3)c2cc1OC | 46% |
| COc1cc2nc(-c3ccc(C(F)(F)F)cc3)cc(OCCN3CCC(O)CC3)c2cc1OC | 13% |
| COc1cc2nc(-c3ccc(Cl)cc3)cc(OCCN3CCOCC3)c2cc1OC | 3% |

Each compound was assayed on UO-31 (assay: Growth inhibition of human UO-31 cells at 10 uM incubated for 48 hrs by sulforhodamine B assay relative to control). Conditions: read-out: GI.
Type: functional
How it was run: as §3

| Structure (SMILES) | inhibition of growth at 10 µM |
| --- | --- |
| COc1cc2nc(-c3ccc(Cl)cc3)cc(OCCN3CCCC3)c2cc1OC | 3% |
| COc1cc2nc(-c3ccsc3)cc(OCCCN3CCC(O)CC3)c2cc1OC | 32% |
| COc1cc2nc(-c3ccco3)cc(OCCCN3CCC(O)CC3)c2cc1OC | 46% |
| COc1cc2nc(-c3ccc(C(F)(F)F)cc3)cc(OCCN3CCC(O)CC3)c2cc1OC | 13% |
| COc1cc2nc(-c3ccc(Cl)cc3)cc(OCCN3CCOCC3)c2cc1OC | 3% |

What follows are compounds tested on MOLT-4 (assay: Growth inhibition of human MOLT-4 cells at 10 uM incubated for 48 hrs by sulforhodamine B assay relative to control). Conditions: read-out: GI.
Type: functional
How it was run: as §2

| Structure (SMILES) | inhibition of growth at 10 µM |
| --- | --- |
| COc1cc2nc(-c3ccc(Cl)cc3)cc(OCCN3CCCC3)c2cc1OC | 3% |
| COc1cc2nc(-c3ccsc3)cc(OCCCN3CCC(O)CC3)c2cc1OC | 32% |
| COc1cc2nc(-c3ccco3)cc(OCCCN3CCC(O)CC3)c2cc1OC | 46% |
| COc1cc2nc(-c3ccc(C(F)(F)F)cc3)cc(OCCN3CCC(O)CC3)c2cc1OC | 13% |
| COc1cc2nc(-c3ccc(Cl)cc3)cc(OCCN3CCOCC3)c2cc1OC | 3% |

Each compound was assayed on IGROV-1 (assay: Growth inhibition of human IGROV-1 cells at 10 uM incubated for 48 hrs by sulforhodamine B assay relative to control). Conditions: read-out: GI.
Type: functional
How it was run: as §1

| Structure (SMILES) | inhibition of growth at 10 µM |
| --- | --- |
| COc1cc2nc(-c3ccc(Cl)cc3)cc(OCCN3CCCC3)c2cc1OC | 3% |
| COc1cc2nc(-c3ccsc3)cc(OCCCN3CCC(O)CC3)c2cc1OC | 32% |
| COc1cc2nc(-c3ccco3)cc(OCCCN3CCC(O)CC3)c2cc1OC | 46% |
| COc1cc2nc(-c3ccc(C(F)(F)F)cc3)cc(OCCN3CCC(O)CC3)c2cc1OC | 13% |
| COc1cc2nc(-c3ccc(Cl)cc3)cc(OCCN3CCOCC3)c2cc1OC | 3% |

The compounds below were run on A498 (assay: Growth inhibition of human A498 cells at 10 uM incubated for 48 hrs by sulforhodamine B assay relative to control). Conditions: read-out: GI.
Type: functional
How it was run: as §3

| Structure (SMILES) | inhibition of growth at 10 µM |
| --- | --- |
| COc1cc2nc(-c3ccc(Cl)cc3)cc(OCCN3CCCC3)c2cc1OC | 3% |
| COc1cc2nc(-c3ccsc3)cc(OCCCN3CCC(O)CC3)c2cc1OC | 32% |
| COc1cc2nc(-c3ccco3)cc(OCCCN3CCC(O)CC3)c2cc1OC | 46% |
| COc1cc2nc(-c3ccc(C(F)(F)F)cc3)cc(OCCN3CCC(O)CC3)c2cc1OC | 13% |
| COc1cc2nc(-c3ccc(Cl)cc3)cc(OCCN3CCOCC3)c2cc1OC | 3% |

What follows are compounds tested on SF-295 (assay: Growth inhibition of human SF-295 cells at 10 uM incubated for 48 hrs by sulforhodamine B assay relative to control). Conditions: read-out: GI.
Type: functional
How it was run: as §2

| Structure (SMILES) | inhibition of growth at 10 µM |
| --- | --- |
| COc1cc2nc(-c3ccc(Cl)cc3)cc(OCCN3CCCC3)c2cc1OC | 3% |
| COc1cc2nc(-c3ccsc3)cc(OCCCN3CCC(O)CC3)c2cc1OC | 32% |
| COc1cc2nc(-c3ccco3)cc(OCCCN3CCC(O)CC3)c2cc1OC | 46% |
| COc1cc2nc(-c3ccc(C(F)(F)F)cc3)cc(OCCN3CCC(O)CC3)c2cc1OC | 13% |
| COc1cc2nc(-c3ccc(Cl)cc3)cc(OCCN3CCOCC3)c2cc1OC | 3% |
